Consider seven compounds from ChEMBL document CHEMBL4828729, “MSBA-S - A pentacyclic sulfamate as a new option for radiotherapy of human breast cancer cells” (Eur J Med Chem, 2021).

Activity calls are given as the source filed them.

For one test, the system named is BT-20. In words: Cytotoxicity against human BT-20 cells assessed as reduction in cell viability measured after 96 hrs by SRB assay. Type of test: functional, cell-based. The conditions noted are these: BT-20, 96 h. Summed up: (§1)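 Compounds were prepared as 20 mM DMSO stocks and applied 24 h after seeding in 96-well plates at 1-100 (so in the source) for 96 h under standard conditions. Cells were fixed with 10% trichloroacetic acid, stained with 0.4% SRB, washed with 1% acetic acid and dissolved in 20 mM Tris base. Absorbance was read at 540 nm. IC50 is the half-maximal inhibitory concentration, with a cut-off of 50. Mean ± SD of at least three independent experiments.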
Background: Sulforhodamine B stains cellular protein and so reports cell mass.

Test [1] has as its system MDA-MB-231. In words: Anticlonogenic activity against human MDA-MB-231 cells assessed as clonogenic survival rate at 40 uM measured after 24 hrs by giemsa staining based survival assay relative to control. Format: functional. The conditions noted are these: read-out: INH. The method, boiled down:
(§2)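 Cells seeded in 6-well plates and treated 24 h after seeding for 24 h. They were then trypsinized, counted and reseeded at 300 or 600 cells per 75 cm² flask. Colonies grew for about 12-14 days before paraformaldehyde fixation and 10% Giemsa staining. Only colonies of more than about 50 cells were scored for surviving fraction relative to control. Mean +SD of three independent experiments.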

Test [2] has as its system Hs-578T. In words: Anticlonogenic activity against human Hs-578T cells assessed as clonogenic survival rate at 40 uM measured after 24 hrs by giemsa staining based survival assay relative to control. Type of test: functional. The method, boiled down:
as §2

Test [3] concerns Hs-578T. In words: Induction of apoptosis in human Hs-578T cells assessed as nuclei shrinkage at 20 uM measured after 72 hrs by DAPI staining based fluorescence microscopy relative to control. Type of test: functional. Summed up:
(§3)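 After 72 h treatment under standard conditions, cells were trypsinized and pelleted together with the culture supernatant. They were resuspended in PBS, fixed in 70% ethanol, cytospun onto slides and stained with DAPI for 5 min. Apoptotic cells were scored by nuclear shrinkage. Mean +SD of three independent experiments.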

Test [4] has as its system MDA-MB-231. In words: Antimigratory activity against human MDA-MB-231 cells assessed as inhibition of cell migration measured by wound healing assay relative to control. Type of test: functional.
The test system of another test is MCF7. In words: Cytotoxicity against human MCF7 cells assessed as reduction in cell viability measured after 96 hrs by SRB assay. The conditions noted are these: MCF7, 96 h. Format: functional, cell-based. The method, boiled down: as §1
Test [5] concerns MDA-MB-231. Nature of the test: Cytotoxicity against human MDA-MB-231 cells assessed as reduction in cell viability measured after 96 hrs by SRB assay. Type of test: functional, cell-based. The conditions noted are these: MDA-MB-231, 96 h. The method, boiled down: as §1
The test system of test [6] is Hs-578T. In words: Cytotoxicity against human Hs-578T cells assessed as reduction in cell viability measured after 96 hrs by SRB assay. Type of test: functional, cell-based. The method, boiled down: as §1
For test [7], the system named is MDA-MB-231. Nature of the test: Anticlonogenic activity against human MDA-MB-231 cells assessed as clonogenic survival rate at 10 uM measured after 24 hrs by giemsa staining based survival assay relative to control. Type of test: functional. Summed up: as §2
Test [8] concerns Hs-578T. Nature of the test: Anticlonogenic activity against human Hs-578T cells assessed as clonogenic survival rate at 10 uM measured after 24 hrs by giemsa staining based survival assay relative to control. Format: functional. Summed up:
as §2

In test [9] the test system is Hs-578T. In words: Induction of apoptosis in human Hs-578T cells assessed as nuclei shrinkage at 10 uM measured after 72 hrs by DAPI staining based fluorescence microscopy relative to control. Format: functional. The method, boiled down:
as §3

The subject of test [10] is MDA-MB-231. In words: Induction of apoptosis in human MDA-MB-231 cells assessed as nuclei shrinkage at 10 uM measured after 72 hrs by DAPI staining based fluorescence microscopy relative to control. Type of test: functional. The method, boiled down: as §3
Test [11] concerns Hs-578T. Nature of the test: Induction of apoptosis in human Hs-578T cells assessed as necrotic cells at 10 uM measured after 24 hrs by Annexin V/propidium iodide staining based flow cytometry relative to control. Type of test: functional. The method, boiled down:
(§4)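 Cells were seeded in 6-well plates, grown 24 h and then treated for 24 h. They were resuspended in binding buffer (10 mM HEPES/NaOH, 140 mM NaCl, 5 mM CaCl₂, pH 7.4) and stained for 15 min with propidium iodide and/or Annexin V. Flow cytometry classified vital (Q3), necrotic (Q1), late apoptotic (Q2) and apoptotic (Q4) populations.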

Test [12] concerns Hs-578T. Nature of the test: Induction of apoptosis in human Hs-578T cells assessed as early apoptotic cells at 10 uM measured after 24 hrs by Annexin V/propidium iodide staining based flow cytometry relative to control. Type of test: functional. The method, boiled down:
as §4
For orientation: Flow cytometry measures light scatter and fluorescence of single cells or particles in a stream.

Test [13] has as its system Hs-578T. In words: Induction of apoptosis in human Hs-578T cells assessed as late apoptotic cells at 10 uM measured after 24 hrs by Annexin V/propidium iodide staining based flow cytometry relative to control. Type of test: functional. The method, boiled down:
as §4

The subject of test [14] is MDA-MB-231. In words: Induction of apoptosis in human MDA-MB-231 cells assessed as necrotic cells at 10 uM measured after 24 hrs by Annexin V/propidium iodide staining based flow cytometry relative to control. Type of test: functional. Summed up: as §4
In test [15] the test system is MDA-MB-231. Nature of the test: Induction of apoptosis in human MDA-MB-231 cells assessed as early apoptotic cells at 10 uM measured after 24 hrs by Annexin V/propidium iodide staining based flow cytometry relative to control. Type of test: functional. Summed up: as §4
Test [16] has as its system MDA-MB-231. Nature of the test: Induction of apoptosis in human MDA-MB-231 cells assessed as late apoptotic cells at 10 uM measured after 24 hrs by Annexin V/propidium iodide staining based flow cytometry relative to control. Type of test: functional. Summed up: as §4
For test [17], the system named is MDA-MB-231. In words: Induction of apoptosis in human MDA-MB-231 cells assessed as increase in ROS production at 20 uM measured after 24 hrs by CM-H2DCFDA staining based flow cytometry analysis relative to control. Type of test: functional. As to conditions: dose 5 µM, in the assay text read “at 5 uM” for “at 20 uM”. Summed up: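 Cells were plated in 6-well plates for 24 h, then treated for 24 h. They were loaded with 0.5 CM-H2DCFDA in PBS with CaCl₂/MgCl₂ for 30 min at 37 °C, washed, exposed to trypsin-EDTA (0.5%) for 3 min at 37 °C and detached with PBS. Fluorescence from dye conversion to chloromethyl-dichlorofluorescein was measured by flow cytometry. Values are fold change versus DMSO-treated cells.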

The subject of test [18] is MDA-MB-231. Nature of the test: Radiosensitization activity in human MDA-MB-231 cells assessed as ratio of DMSO treated surviving fraction to compound treated surviving fraction at 5 uM pre-incubated for 24 hrs prior to irradiation and measured by giemsa staining based assay. Type of test: functional. Summed up: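 Cells were incubated for 24 h with 5 (so in the source) compound, then irradiated with 6, 10 or 14 Gy. Colonies of more than about 50 cells were counted after about 12-14 days with Giemsa staining and normalized to unirradiated controls. DMF is the surviving fraction of DMSO control cells divided by that of treated cells, reported at 10% survival.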

For test [19], the system named is Hs-578T. Nature of the test: Induction of apoptosis in human Hs-578T cells assessed as nuclei shrinkage at 40 uM measured after 72 hrs by DAPI staining based fluorescence microscopy relative to control. Type of test: functional. Summed up:
as §3

For test [20], the system named is MDA-MB-231. In words: Induction of apoptosis in human MDA-MB-231 cells assessed as nuclei shrinkage at 40 uM measured after 72 hrs by DAPI staining based fluorescence microscopy relative to control. Type of test: functional. Summed up:
as §3

The subject of test [21] is MDA-MB-231 (Homo sapiens). Nature of the test: Antimigratory activity against human MDA-MB-231 cells assessed as inhibition of cell migration measured by wound healing assay.

Consider `C[C@H]1[C@H](C)CC[C@]2(C(=O)NCc3ccccc3)CC[C@]3(C)C(=CC[C@@H]4[C@@]5(C)CC[C@H](OS(N)(=O)=O)C(C)(C)[C@@H]5CC[C@]43C)[C@H]12`, for which, in the test on BT-20, the IC50 was 16.2 µM. Also, in the test with MDA-MB-231 [1], the clonogenic survival relative to control at 40 µM stood at 80.6%. Moreover, the inhibition at 40 µM in the test with Hs-578T [2] turned out to be 73.1%. The Activity in the test on Hs-578T [3] worked out at 3.5%.

As to `CC1(C)CC[C@]2(C(=O)O)CC[C@]3(C)C(=CC[C@@H]4[C@@]5(C)CC[C@H](O)C(C)(C)[C@@H]5CC[C@]43C)[C@@H]2C1`, in the test on MDA-MB-231 [4], the inhibition entry was “inactive”.

Regarding `CC1(C)CC[C@]2(C(=O)NCc3ccccc3)CC[C@]3(C)C(=CC[C@@H]4[C@@]5(C)C[C@@H](OS(N)(=O)=O)[C@H](OS(N)(=O)=O)C(C)(C)[C@@H]5CC[C@]43C)[C@@H]2C1`, the IC50 came out at 5.8 µM in the test with BT-20, 4.9 µM with MCF7, 3.7 µM in the test with MDA-MB-231 [5] and 3.8 µM in the test on Hs-578T [6]. In addition, the inhibition at 10 µM came out at 42.1% in the test with MDA-MB-231 [7] and 16.5% in the test on Hs-578T [8]. Moreover, the Activity amounted to 22.1% with Hs-578T [9]; 8.9% in the test with MDA-MB-231 [10]; 2.6% in the test on Hs-578T [11]; 8.7% in the test with Hs-578T [12]; 44.4% in the test with Hs-578T [13]; 1.6% in the test with MDA-MB-231 [14]. Besides, the Activity with MDA-MB-231 [15] is on record as 7.4%; with MDA-MB-231 [16], 18.4%. Also, in the test on MDA-MB-231 [17], the “fold change (FC)” value stood at 5.7. The Ratio with MDA-MB-231 [18] stood at 1.14.

`C=C(C)[C@@H]1CC[C@]2(C(=O)NCc3ccccc3)CC[C@]3(C)[C@H](CC[C@@H]4[C@@]5(C)CC[C@H](OS(N)(=O)=O)C(C)(C)[C@@H]5CC[C@]43C)[C@@H]12`: the IC50 in the test on BT-20 worked out at 16.2 µM; in the test on MCF7, 7.5 µM; in the test with MDA-MB-231 [5], 15.2 µM; with Hs-578T [6], 18.8 µM. The clonogenic survival relative to control at 40 µM with MDA-MB-231 [1] came out at 80.6%. Further, the inhibition at 40 µM with Hs-578T [2] stood at 73.1%. The results for the Activity with Hs-578T [19] and in the test with MDA-MB-231 [20] were 3.5% and 2.1%, respectively.

With `CC1(C)CC[C@]2(C(=O)NCc3ccccc3)CC[C@]3(C)C(=CC[C@@H]4[C@@]5(C)CC[C@H](OS(N)(=O)=O)C(C)(C)[C@@H]5CC[C@]43C)[C@@H]2C1`, the IC50 in the test on BT-20 was 16.2 µM; in the test on MCF7, more than 50 µM; in the test on MDA-MB-231 [5], more than 50 µM; in the test with Hs-578T [6] it was 15.8 µM. Also, the clonogenic survival relative to control at 40 µM in the test with MDA-MB-231 [1] was found to be 80.6%. In addition, the inhibition at 40 µM in the test on Hs-578T [2] worked out at 73.1%. In addition, the Activity in the test with Hs-578T [19] was determined as 3.5%.

As to `C=C(C)[C@@H]1CC[C@]2(C(=O)O)CC[C@]3(C)[C@H](CC[C@@H]4[C@@]5(C)CC[C@H](O)C(C)(C)[C@@H]5CC[C@]43C)[C@@H]12`, the inhibition result (in the test on MDA-MB-231 [4]; in [21]) was “Active” throughout.

As for `CC(=O)[C@@H]1CC[C@]2(C(=O)NCc3ccccc3)CC[C@]3(C)[C@H](CC[C@@H]4[C@@]5(C)CC[C@H](OS(N)(=O)=O)C(C)(C)[C@@H]5CC[C@]43C)[C@@H]12`, the IC50 in the test with BT-20 is 32 µM; with MCF7, 9.3 µM; in the test on MDA-MB-231 [5], more than 50 µM; in the test with Hs-578T [6] it was 16.9 µM. Further, the clonogenic survival relative to control at 40 µM in the test on MDA-MB-231 [1] was determined as 80.6%. Moreover, the inhibition at 40 µM with Hs-578T [2] was determined as 73.1%. For the same compound, the Activity in the test with Hs-578T [19] turned out to be 3.5%; with MDA-MB-231 [20] it was 2.1%.

As a reminder, the IC50 is the concentration needed to halve the response being measured. Usually inhibition stands for the share of the control response that was lost under treatment.
